Source: ChEMBL document CHEMBL1833967, “Bioassay-guided isolation of constituents of Piper sarmentosum using a mitochondrial transmembrane potential assay” (2011)

Columns and labels:
HL-60 = test: Inhibition of chymotrypsin-like activity of purified human 20S proteasome in HL60 cells using N-succinyl-Leu-Leu-Val-Tyr-AMC as substrate pre-incubated for 10 mins by fluorimetric assay; assay type: cell-based
Method in brief: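 Enzyme source was a proteasome fraction isolated from HL-60 human leukemia cells. […] Activity is reported as ED50 in μM.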

HT-29 [1] = test: Induction of apoptosis in human HT-29 cells assessed reduction of mitochondrial membrane potential after 2 hrs by using JC1 staining by fluorescence cell-based assay; assay type: functional; settings: HT-29, 2 h, read-out: ED50 (the source's name)
HT-29 [2] = test: Cytotoxicity against human HT-29 cells after 3 days by sulforhodamine B assay; assay type: functional; settings: read-out: ED50 (the source's name)

EC50 (HT-29 [1]) [µM] | Structure (SMILES) | ED50 (HL-60) [µM] | EC50 (HT-29 [2]; Homo sapiens, HT-29, 72 h) [µM] | EC50 (HT-29 [2]) [µM]
13.6 | COc1cc(O)c2c(c1Cc1ccccc1O)O[C@H](c1ccccc1)CC2=O | > 20 | > 20 | 
1.6 | COc1c(Cc2ccccc2O)c(O)c2c(c1Cc1ccccc1O)O[C@H](c1ccccc1)CC2=O | 3.45 | > 20 | 
 | CC(C)C[C@H](NC(=O)[C@H](Cc1ccccc1)NC(=O)c1cnccn1)B(O)O [BORTEZOMIB] |  | > 20 | 
 | O=C1C[C@@H](c2ccccc2)Oc2c(Cc3ccccc3O)c(O)c(Cc3ccccc3O)c(O)c21 [DICHAMANETIN] | > 20 |  | > 20
 | O=C1C[C@@H](c2ccccc2)Oc2cc(O)c(Cc3ccccc3O)c(O)c21 [ISOCHAMANETIN] | > 20 | > 20 | 
 | CC(=O)O[C@H]1C(=O)[C@@]2(C)[C@H]([C@H](OC(=O)c3ccccc3)[C@]3(O)C[C@H](OC(=O)[C@H](O)[C@@H](NC(=O)c4ccccc4)c4ccccc4)C(C)=C1C3(C)C)[C@]1(OC(C)=O)CO[C@@H]1C[C@@H]2O [PACLITAXEL] |  | 0.006 | 
 | O=C1C[C@@H](c2ccccc2)Oc2cc(O)cc(O)c21 [PINOCEMBRIN] | 2.87 | > 20 | 
4.6 | CC(C)CNC(=O)/C=C/C=C/CCCCc1ccc2c(c1)OCO2 [PIPERCALLOSINE] | > 20 | > 20 | 
 | O=C1C[C@@H](c2ccccc2)Oc2c(Cc3cc(Cc4cc(Cc5ccccc5O)ccc4O)ccc3O)c(O)c(Cc3ccccc3O)c(O)c21 [SARMENTOSUMIN A] | > 20 | > 20 | 
 | O=C1C[C@@H](c2ccccc2)Oc2c(Cc3ccccc3O)c(O)c(Cc3cc(Cc4cc(Cc5ccccc5O)ccc4O)ccc3O)c(O)c21 [SARMENTOSUMIN B] | > 20 | > 20 | 
2.5 | O=C1C[C@@H](c2ccccc2)Oc2c(Cc3ccccc3O)c(O)c(Cc3cc(Cc4cc(Cc5cc(Cc6ccccc6O)ccc5O)ccc4O)ccc3O)c(O)c21 [SARMENTOSUMIN C] | > 20 | > 20 | 
 | O=C1C[C@@H](c2ccccc2)Oc2c(Cc3cc(Cc4ccccc4O)ccc3O)c(O)c(Cc3cc(Cc4cc(Cc5ccccc5O)ccc4O)ccc3O)c(O)c21 [SARMENTOSUMIN D] | > 20 | > 20 | 
